Screens from PubChem BioAssay.
Beta2AR agonist: beta2AR agonists driving receptor internalization, primary screen, cell-based, FAP fluorogen, flow cytometry; Beta-2 adrenergic receptor (Homo sapiens), P07550; Am2.2-beta2AR cells; response, % (test concentration not listed); 340,000 tested, 0.43% active;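 active means response above a set limit, near 3 SD of response in nonfluorescent compounds, cut at about 42% in these data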
Target sequence (P07550 whole entry, looked up): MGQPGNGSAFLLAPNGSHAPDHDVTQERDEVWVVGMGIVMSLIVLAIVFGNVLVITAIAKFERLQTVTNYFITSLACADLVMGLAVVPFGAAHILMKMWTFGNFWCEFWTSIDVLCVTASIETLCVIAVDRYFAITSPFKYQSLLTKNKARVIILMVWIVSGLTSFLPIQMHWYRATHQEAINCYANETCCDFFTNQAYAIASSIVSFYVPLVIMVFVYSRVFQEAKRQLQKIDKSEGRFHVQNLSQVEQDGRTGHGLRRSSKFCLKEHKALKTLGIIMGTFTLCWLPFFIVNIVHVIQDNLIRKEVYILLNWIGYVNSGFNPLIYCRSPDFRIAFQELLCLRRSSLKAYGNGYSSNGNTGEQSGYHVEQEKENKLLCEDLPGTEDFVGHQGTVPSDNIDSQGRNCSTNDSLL
Arr AP2 block: inhibitors of beta-arrestin/AP2 binding, primary screen, biochemical, GPCR trafficking, flow cytometry; FITC-arrestin peptide / GST-AP2 beads; AP2 beta2 appendage carries R879A mutation; inhibition, % at 10 µM; 340,000 tested, 0.31% active; AID 504490, 2011;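 active means inhibition above a set limit, near 3 SD of compounds lacking own fluorescence, cut at about 54% in these data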;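 further: plate controls were DMSO wells for no effect and 5 µM unlabelled arrestin peptide for full effect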
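Material – GST-tagged AP2 beta2-adaptin appendage (R879A) on 4 µm glutathione beads · Probe or stimulus – fluorescein-tagged arrestin peptide at 50 nM final · Timing – 12 min plus 1 h, RT · Detection – bead flow cytometry, FITC channel · Read-out basis – inhibition as reduced fluorescein signal on beads, percent · Medium – PBS plus Tween 20 (0.05%) and BSA (0.1%)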
Lipid droplet: inhibitors of hepatocyte lipid droplet formation, primary screen, imaging, high-throughput imaging, BODIPY stain; AML12 mouse hepatocytes, oleate lipid droplets; inhibition, % at 6.5 µM; 240,000 tested, 0.4% active; AID 1656, 2009;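 active means lipid droplet intensity inhibited by at least 50%, with more than 500 cells counted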
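material = mouse AML12 hepatocyte cell line, fixed after treatment | also added = 100 µM oleic acid challenge | doses = compound at 6.5 µM only | schedule = overnight exposure | technique = Image-based BODIPY and DAPI two-channel analysis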
TAG inh: inhibitors of triacylglycerol accumulation, primary screen, cell-based, uHTS, fluorescence, H9c2; inhibition, % at 12.5 µM; H9c2 cells, Nile Red lipid (TAG) fluorescence; cells loaded with 200 µM oleic acid; AID 651582, 2012; 230,000 tested, 0.66% active;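 active means pattern-corrected inhibition of lipid staining of at least 50% with the nuclear-stain viability signal not falling by more than 50%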;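 further: 0% = DMSO wells and 100% = triacsin C control wells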
GRK2 aptamer HTS: compounds blocking aptamer binding on GRK2 – biochemical, human GRK2, bead flow cytometry, HTS, primary screen; Beta-adrenergic receptor kinase 1 (Homo sapiens), P25098; FAM-aptamer displacement from GRK2; inhibition of aptamer binding, % at 10 µM; 330,000 tested, 0.59% active;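 active means inhibition of aptamer binding above 40%, roughly 3 SD of noise, on plates passing a quality check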;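 further: median bead fluorescence of bound FAM aptamer so fluorescent compounds give negative values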
NTR1 ag: agonists of human NTR1, primary screen, imaging, U2OS cells, beta-arrestin-GFP, high content; Neurotensin receptor type 1 (Homo sapiens), P30989; NTR1-U2OS beta-arrestin-GFP spot imaging, agonist mode; activation, % at 20 µM; 330,000 tested, 0.17% active; AID 493036, 2011;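 active means activation at or above 40% of the spot to cytoplasm intensity ratio, with at least 20 cells analyzed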;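 further: 0% = DMSO without peptide and 100% = 100 nM NTR1 peptide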
GRK2 CP1: GRK2 aptamer-displacing inhibitors, retest, confirmation, biochemical, cherry pick 1, bead flow cytometry. shares compounds with GRK2 aptamer HTS. AID 504451, 2011. aptamer displacement, % at 10 µM. 2,000 tested, 4% active. bead-bound GRK2, FAM-aptamer displacement;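 active means aptamer displacement above 40%, near three times the noise of non-fluorescent compounds, on plates passing quality checks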;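 further: negative values mostly reflect intrinsic compound fluorescence rather than true enhancement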
Aptamer quench: fluorescent aptamer quenching in GRK2 counter-screen dose response | shares compounds with GRK2 aptamer HTS | Fluorescent RNA aptamer beads, flow cytometry; active compounds read high | fluorescence change (kMESF span), kMESF (test concentration not listed) | 110 tested, under 10 active;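 active means compounds whose bead fluorescence drops by more than 37 kMESF across the dose range, marking them as dye quenchers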
Aptamer quench SP: quenches fluorescent RNA aptamer, GRK2 hit artifact | shares compounds with GRK2 aptamer HTS | Carboxyfluorescein RNA aptamer on beads, flow cytometry quenching; active compounds read low | fluorescence response (% of DMSO), % at 10 µM | 2,000 tested, under 10 active | AID 504580;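 active means compounds that quench the bead-bound fluorescent RNA probe, cutting fluorescence to under half of the solvent control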;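 further: counterscreen run without GRK2 so only probe quenching by compound is measured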
GRK2 CP2: GRK2 aptamer-displacing inhibitors, hit retest, confirmation, biochemical, cherry pick 2, bead flow cytometry | bead-bound GRK2, FAM-aptamer displacement | shares compounds with GRK2 aptamer HTS | inhibition of aptamer binding, % at 10 µM | AID 504782, 2011 | 360 tested, under 10 active;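 active means inhibition of aptamer binding above 40%, about triple the noise seen with nonglowing compounds, on plates passing quality control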;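 further: negative values mostly come from compounds that fluoresce themselves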
Aptamer quench3: fluorescence quenching of FAM-labeled RNA aptamer, dose response, artefact control for GRK2 aptamer inhibitor project, biochemical, flow cytometry, cherry pick 2. Streptavidin beads. 25 tested, under 10 active. AID 504819, 2011. shares compounds with GRK2 aptamer HTS. change in fluorescence (kMESF span), kMESF (test concentration not listed);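 active means compounds quenching the bead-bound labeled aptamer, with fluorescence dropping by more than 37 kMESF over the dose range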
FAM quench CP2: counter-screen for GRK2 binding hits: quenchers of fluorescent RNA aptamer. shares compounds with GRK2 aptamer HTS. carboxyfluorescein RNA aptamer beads, flow cytometry quenching; active compounds read low. fluorescence response vs DMSO, % at 10 µM. 360 tested, under 10 active. AID 588494;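 active means response vs DMSO under 50%, meaning signal dropped by over half, treated as fluorescence quencher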;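 further: labelled aptamer on streptavidin beads without GRK2 as a quench counter-screen; 100% = bead fluorescence of DMSO wells and lower means quenching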
FAM quench DR: quenchers of FAM-labeled RNA aptamer fluorescence, dose response, artefact control for GRK2 aptamer binding project, biochemical, powder set 1, flow cytometry; shares compounds with GRK2 aptamer HTS; Bead-bound FAM RNA aptamer fluorescence quenching; active compounds read low; fluorescence ratio to DMSO, % at 11.1 µM; 35 tested, under 10 active; AID 588496, 2011;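 active means compounds that dim the fluorescent label, raw bead signal shifting by over 33 units between lowest and highest dose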
The depositor's hits bear a star; x = not tested or not shown. Compounds with a hit are over-represented: about 2% of the library has one in this group of screens.

SMILES	Beta2AR agonist	Arr AP2 block	Lipid droplet	TAG inh	GRK2 aptamer HTS	NTR1 ag	GRK2 CP1	Aptamer quench SP	others
CCC1(c2ccccc2)NC(=O)N(CC(=O)NC2CCCCCC2)C1=O (configuration not stated)	-1	-8	x	0	0	3	x	x
COc1ccc(C(OCC(O)CNCCc2ccccc2)c2ccc(OC)cc2)cc1 (configuration not stated)	32	1	16	x	0	x	x	x
Cc1cc(Cl)cc(C)c1OCCn1ccnc1	-6	-3	3	x	42*	1	x	x	GRK2 CP2=-23;FAM quench CP2=100
COc1ccccc1NC(=O)NC1(C(=O)N2CCCCCC2)CCCCC1	4	19	-5	1	95*	-2	-3	95
COc1cc(/C=C/C(=O)O)ccc1OS(=O)(=O)c1cc(C)ccc1C	14	4	7	-20	0	1	x	x
Cc1c(N2C(=O)CS/C2=N\N=C\c2ccc(Cl)cc2)c(=O)n(-c2ccccc2)n1C	-1	6	x	x	0	1	x	x
COC(=O)COc1ccc(S(=O)(=O)N2CCCCCC2)cc1C	15	-7	-26	x	0	1	x	x
O=C(CC1SC(N2CCCCC2)=NC1=O)Nc1cccc(C(=O)NCc2ccc(F)cc2)c1 (configuration not stated)	2	12	x	1	x	3	24	99	Aptamer quench=-30
CCc1ccccc1NC(=O)CCS(=O)(=O)c1ccc(Br)cc1	-3	-6	x	x	57*	0	30	96	Aptamer quench=-0.1;Aptamer quench3=-1.3;FAM quench DR=99
O=C(CSc1nnc(-c2ccccc2)c(-c2ccccc2)n1)Nc1ncc(Cl)cc1Cl	2	19	-3	x	19	2	x	x
Cc1cccc(NC(=O)CN2CCN(C(=O)CN3C(=O)NC4(CCCCC4C)C3=O)CC2)c1C (configuration not stated)	-3	-13	x	-9	x	x	x	x
CC1(C(=O)N2CC3(CC(c4cccc(NC(=O)CC(c5ccccc5)c5ccccc5)c4)=NO3)C[C@@H]2C(N)=O)CC1 (some centres not stated)	2	1	x	-2	0	1	x	x	GRK2 CP2=6;FAM quench CP2=99
Cc1ccc(-c2nn(-c3ccccc3)cc2C2CC(c3ccccc3)=NN2C(=O)CCC(=O)O)cc1 (configuration not stated)	-10	35	7	2	1	6	x	x
O=C1OCCC1Sc1nnnn1-c1ccc(Cl)cc1 (configuration not stated)	1	26	-4	-2	1	1	x	x
CC1CN(C(=O)c2cccc(COc3ccccc3Cl)c2)CC(C)O1 (configuration not stated)	9	-7	-8	x	98*	1	1	99
O=C(CSc1ccccc1)Nc1ccc(-c2nc3ccccc3[nH]2)cc1	-9	0	1	x	100*	0	x	x	GRK2 CP2=12;FAM quench CP2=101
COc1ccc2c(c1)c(CC(=O)Nc1nnc(C3CC3)s1)c(C)n2C(=O)c1ccc(Cl)cc1	13	-15	3	25	1	5	x	x
O=C(CCS(=O)(=O)c1ccc(Br)cc1)NC1CCCC1	2	0	-6	x	80*	0	61*	99	Aptamer quench=0.6;Aptamer quench3=4.6
O=C(CCS(=O)(=O)c1ccc(Br)cc1)Nc1cc(F)ccc1F	-4	12	-22	x	82*	3	x	x	GRK2 CP2=26;Aptamer quench3=1.4;FAM quench CP2=100;FAM quench DR=99
Cc1ccc(C(=O)OCc2c(C)noc2C)cc1NC(=O)c1ccco1	-4	8	-8	-6	1	-1	-2	96
O=C(c1ccccc1)C1CCN(C(=O)c2c(F)cccc2F)CC1	-7	-17	-11	x	6	0	x	x
COc1ccc(CN2CCN(C(C)C)C(CCO)C2)cc1Cn1cncn1 (configuration not stated)	1	4	-2	18	46*	1	-3	98
CCc1ccc(NS(=O)(=O)c2ccc3c(c2)CCN3C(=O)CCC(=O)O)cc1	-1	4	-1	x	52*	2	x	x	GRK2 CP2=6;FAM quench CP2=102
O=C(C1CCCCC1)N1CCN(C(=O)C2CCCCC2)CC1	4	-2	x	x	0	0	x	x
CCOc1ccccc1NC(=O)CCS(=O)(=O)c1ccc(Br)cc1	13	8	2	x	98*	0	92*	95	Aptamer quench=-4;Aptamer quench3=0.2;FAM quench DR=100
SMILES	Beta2AR agonist	Arr AP2 block	Lipid droplet	TAG inh	GRK2 aptamer HTS	NTR1 ag	GRK2 CP1	Aptamer quench SP	others
CCOc1ccc(NC(=O)CCS(=O)(=O)c2ccc(Br)cc2)cc1	-10	-6	-4	x	83*	-1	x	x	GRK2 CP2=60*;Aptamer quench3=-0.2;FAM quench CP2=102;FAM quench DR=102
Nc1ncnc2c1ncn2[C@@H]1O[C@H](CO)C[C@H]1O	13	8	x	68	0	1	x	x
CC(C)Oc1ccc(C(=O)NCc2ccco2)cc1	0	0	-4	x	0	1	x	x
COc1ccc(CC(=O)N(Cc2ccccc2)c2cccc(C)c2)cc1OC	-4	47	-8	-3	100*	1	x	x	GRK2 CP2=5;FAM quench CP2=99
Cc1cc(=O)n2nc(N3CCCC(C(=O)NCc4ccccc4C)C3)sc2n1 (configuration not stated)	-3	2	-2	7	0	-2	-3	97
COc1ccc(NC(=O)CCn2c(=S)[nH]c3ccccc3c2=O)cc1	0	25	-15	x	1	0	x	x
COC(CNC(=O)CN1CCN(Cc2ccc(F)cc2Cl)C1=O)OC	-6	19	x	x	17	-2	-3	96
